# Published values from different studies.
# Compare with care: the assays were run in different laboratories.
# Target: Ephrin type-A receptor 3 (EPHA3, Homo sapiens, UniProt P29320)
# Residues used in one study (P29320 21-983): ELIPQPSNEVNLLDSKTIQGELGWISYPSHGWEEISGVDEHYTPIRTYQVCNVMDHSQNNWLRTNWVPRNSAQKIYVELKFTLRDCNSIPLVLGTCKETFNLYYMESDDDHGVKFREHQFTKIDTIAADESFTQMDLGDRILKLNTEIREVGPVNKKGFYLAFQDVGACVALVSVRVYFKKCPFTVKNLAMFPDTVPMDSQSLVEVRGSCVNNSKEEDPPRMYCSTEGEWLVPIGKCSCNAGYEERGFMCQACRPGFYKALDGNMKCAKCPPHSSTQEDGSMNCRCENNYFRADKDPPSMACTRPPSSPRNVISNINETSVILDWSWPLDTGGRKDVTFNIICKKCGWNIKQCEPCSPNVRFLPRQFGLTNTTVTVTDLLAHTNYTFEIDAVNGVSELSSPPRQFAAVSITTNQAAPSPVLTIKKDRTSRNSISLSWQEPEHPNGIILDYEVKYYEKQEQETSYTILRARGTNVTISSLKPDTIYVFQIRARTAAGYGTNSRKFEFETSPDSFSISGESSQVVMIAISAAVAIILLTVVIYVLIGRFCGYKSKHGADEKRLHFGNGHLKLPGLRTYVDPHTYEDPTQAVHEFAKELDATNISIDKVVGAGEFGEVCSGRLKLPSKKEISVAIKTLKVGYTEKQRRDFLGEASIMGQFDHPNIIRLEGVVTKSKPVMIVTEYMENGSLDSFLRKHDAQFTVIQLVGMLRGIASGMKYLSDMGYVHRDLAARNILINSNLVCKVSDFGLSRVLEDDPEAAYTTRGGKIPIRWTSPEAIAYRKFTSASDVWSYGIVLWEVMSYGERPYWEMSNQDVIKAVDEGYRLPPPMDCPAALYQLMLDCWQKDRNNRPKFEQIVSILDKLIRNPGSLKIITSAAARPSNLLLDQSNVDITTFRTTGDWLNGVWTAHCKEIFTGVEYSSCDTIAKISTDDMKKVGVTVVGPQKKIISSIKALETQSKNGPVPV
SMILES,assay,conditions,remaining binding
CCN1CCN(Cc2ccc(C(=O)Nc3ccc(C)c(Oc4ccc5c(c4)CC(=O)N5)c3)cc2C(F)(F)F)CC1,"binding, competition with immobilised ligand",1 µM,76%
C[C@H](c1cccc(C#N)c1)n1cc(Cl)cc(C(N)=O)c1=N,"cell-free assay, competition with immobilised ligand",1 µM,100%
CN(C)c1nccc(-c2cnn3ncccc23)n1,binding,1 µM,90%
O=C(c1ccc(Nc2nccc(-c3cc4ccccc4s3)n2)cc1)N1CCC(N2CCCC2)CC1,"binding, competition with immobilised ligand",1 µM,94%
N[C@@H]1CCN(c2nccc(-c3cnn4ncccc34)n2)C1,binding,1 µM,100%
Cc1nc(C2CCN(C(=O)c3ccc(OC(F)(F)F)cc3N)CC2)c2ncc(N3CCN(C)CC3)cc2n1,"cell-free assay, competition with immobilised ligand",1 µM,92%
O=C(c1ccc(Nc2ncc(Cl)c(-c3ccc(Cl)s3)n2)cc1)N1CCC(N2CCCC2)CC1,"binding, competition with immobilised ligand",1 µM,68%
c1cncc(-c2cccc(Nc3nccc(NC4CCCCC4)n3)c2)c1,"binding, competition with immobilised ligand",10 µM,68%
COc1cnc(Nc2cccc(S(N)(=O)=O)c2)nc1N1CCN(c2ccccc2)C(=O)C1,"binding, competition with immobilised ligand",1 µM,98%
CC1=C(C#N)[C@@H](c2ccc3[nH]nc(C)c3c2)C(C#N)=C(c2ccc(Cl)cc2)N1,"cell-free assay, competition with immobilised ligand",1 µM,100%
COc1cnc(Nc2cccc(S(N)(=O)=O)c2)nc1N1CCN(c2ccccc2)CC1,"binding, competition with immobilised ligand",1 µM,73%
Cc1cc(NC(=O)c2cccc(S(F)(F)(F)(F)F)c2)cc(-n2ccn3nc(-c4cccnc4)cc23)c1,"cell-free assay, competition with immobilised ligand",1 µM,100%
Cc1cnn2ncc(-c3ccnc(N(C)C)n3)c2c1,binding,1 µM,84%
O=C(NCCCN1CCOCC1)c1ccc(Nc2nccc(-c3cc4ccccc4s3)n2)cc1,"binding, competition with immobilised ligand",1 µM,85%
CC1CCCN1c1nccc(-c2cnn3ncccc23)n1 (centres unmarked),binding,1 µM,97%
O=C(NCC1CCOCC1)c1n[nH]cc1NC(=O)c1c(F)cccc1F,"binding, competition with immobilised ligand",1 µM,82%
Cn1nc(C(=O)NCc2ccc(C(=O)O)cc2)cc1-c1ccc2[nH]ccc2c1,"cell-free assay, competition with immobilised ligand",0.1 µM,89%
C[C@H]1CCN(c2nccc(-c3cnn4ncccc34)n2)C1,binding,1 µM,100%
CCS(=O)(=O)c1cc2cc(C[C@](O)(CC(C)(C)c3ccc(F)cc3C(N)=O)C(F)(F)F)[nH]c2cn1,"cell-free assay, competition with immobilised ligand",1 µM,95%
CN(C)c1ncc(F)c(-c2cnn3ncccc23)n1,binding,1 µM,100%
